Data from ChEMBL document CHEMBL5678808, “Human target validation of phosphoinositide 3-kinase (PI3K)β: effects on platelets and insulin sensitivity, using AZD6482 a novel PI3Kβ inhibitor” (J Thromb Haemost, 2012).

Columns and labels:
[1] = Volume of distribution at steady state in human at 0.9 to 455.8 mg, iv administered for 3 hrs via infusion by LC-MS/MS analysis; format: ADME, organism-based; settings: in vivo, dose 0.9-455.8 mg
Method in brief: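 Healthy male volunteers (18–36 years) in a randomized, double-blind, placebo-controlled single ascending-dose study received a 3-h i.v. infusion. Plasma drug levels were measured by protein precipitation then LC-MS/MS (LLOQ 0.005 μm). Non-compartmental pharmacokinetic analysis was used; median (range) across dose levels reported.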

[2] = target: cAMP-dependent protein kinase (PKA) (Homo sapiens) (UniProt P22694+P17612+P22612); test: Inhibition of PKA (unknown origin) at 10 uM relative to control; format: protein assay
[3] = target: Protein kinase C alpha type (Homo sapiens) (UniProt P17252); test: Inhibition of human PKCa at 10 uM relative to control
[4] = target: Serine/threonine-protein kinase N2 (Homo sapiens) (UniProt Q16513); test: Inhibition of human PRK2 at 10 uM relative to control
[5] = test system: Rattus norvegicus; test: (§1) Insulin sensitizing activity in Sprague-Dawley rat hyperinsulinemic-euglycemic glucose clamp model assessed as glucose level during infusion of human insulin at 1000 ug/kg/min, iv for 2 mins followed by 50 ug/kg/min, iv for 28 mins measured during clamp 2 by colorimetry (reference value: 8.1 +/- 0.7 mM); format: functional; settings: time 30 min, 0.5 h
Method in brief: (§2)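 Anesthetized rats; hyperinsulinemic–euglycemic clamp with human insulin infused. A baseline clamp (Clamp1) was followed by a second clamp (Clamp2) with vehicle or drug i.v. The drug was given as a low dose (1000 μg kg−1 + 50 μg kg min−1) or a high dose (6000 μg kg−1 + 300 μg kg min−1). Steady-state glucose infusion rate for euglycemia was recorded, with plasma glucose, human insulin and total insulin; mean ± SEM, n = 4–5/group.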

[6] = species: Rattus norvegicus; test: Inhibition of rat AMPK at 10 uM relative to control
[7] = target: Dual specificity tyrosine-phosphorylation-regulated kinase 2 (Homo sapiens) (UniProt Q92630); test: Inhibition of human DYRK2 at 10 uM relative to control
[8] = test system: Rattus norvegicus; test: as §1, with “infusion rate required to maintain euglycemia” for “level”, “6000” for “1000”, “300” for “50”, “2” for “2 by colorimetry”, “138” for “8.1”, “4 umol/min/kg)” for “0.7 mM)”; format: functional; settings: time 30 min, 0.5 h; method in brief: as §2
[9] = target: DNA-dependent protein kinase catalytic subunit (Homo sapiens, UniProt P78527); test: Inhibition of human DNA-PK assessed as reduction in protein phosphorylation by ELISA
Method in brief: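 Recombinant human DNA-PK was tested in a functional assay, with substrate protein phosphorylation read by ELISA. IC50 is reported as mean ± SEM, with the number of determinations given.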

[10] = Clearance in human at 0.9 to 455.8 mg, iv administered for 3 hrs via infusion by LC-MS/MS analysis; format: ADME, organism-based; settings: in vivo, dose 0.9-455.8 mg
Method in brief: (§3)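 Randomized, double-blind, placebo-controlled single ascending-dose study in healthy male volunteers aged 18–36. Each subject received a 3-h i.v. infusion (0.9–455.8 mg). Plasma levels were measured by protein precipitation and LC-MS/MS (LLOQ 0.005 μm), with non-compartmental PK analysis. Half-life was calculated only for the four highest dose groups. The 3-h sample was taken as Css.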

[11] = test system: Rattus norvegicus; test: (§4) Insulin sensitizing activity in Sprague-Dawley rat hyperinsulinemic-euglycemic glucose clamp model assessed as basal glucose level during infusion of human insulin at 6000 ug/kg/min, iv for 2 mins followed by 300 ug/kg/min, iv for 28 mins by colorimetry (reference value: 8.1 +/- 0.7 mM); format: functional; settings: time 30 min, 0.5 h; method in brief: as §2
[12] = target: Epidermal growth factor receptor (Homo sapiens, UniProt P00533); test: Inhibition of human EGFR
[13] = target: Serine/threonine-protein kinase Nek6 (Homo sapiens) (UniProt Q9HC98); test: Inhibition of human NEK6 at 10 uM relative to control
[14] = target: Tyrosine-protein kinase ZAP-70 (Homo sapiens, UniProt P43403); test: Inhibition of human ZAP70
[15] = target: Mitogen-activated protein kinase 8 (Homo sapiens) (UniProt P45983); test: Inhibition of human JNK1 at 10 uM relative to control
[16] = target: Aurora kinase C (Homo sapiens) (UniProt Q9UQB9); test: Inhibition of human AuroraC at 10 uM relative to control
[17] = target: Mitogen-activated protein kinase 13 (Homo sapiens) (UniProt O15264); test: Inhibition of human MAPK13 at 10 uM relative to control
[18] = target: Tyrosine-protein kinase CSK (Homo sapiens, UniProt P41240); test: Inhibition of human CSK
[19] = target: Myosin light chain kinase, smooth muscle (Homo sapiens) (UniProt Q15746); test: Inhibition of human smMLCK at 10 uM relative to control
[20] = target: Dual specificity tyrosine-phosphorylation-regulated kinase 3 (Homo sapiens) (UniProt O43781); test: Inhibition of human DYRK3 phosphorylation at 10 uM relative to control
[21] = target: MAP kinase-interacting serine/threonine-protein kinase 1 (Homo sapiens) (UniProt Q9BUB5); test: Inhibition of human MNK1 at 10 uM relative to control
[22] = target: Serine/threonine-protein kinase Nek7 (Homo sapiens) (UniProt Q8TDX7); test: Inhibition of human NEK7 at 10 uM relative to control
[23] = target: MAP kinase-activated protein kinase 2 (Homo sapiens) (UniProt P49137); test: Inhibition of MAPK Activated Protein Kinase-2 (unknown origin) at 10 uM relative to control
[24] = Elimination half life in human at 40.5 to 455.8 mg, iv administered for 3 hrs via infusion by LC-MS/MS analysis; format: ADME, organism-based; settings: in vivo, dose 40.5-455.8 mg, read-out: beta t1/2; method in brief: as §3
[25] = test system: Rattus norvegicus; test: as §1, with “infusion rate required to maintain euglycemia” for “level”, “1” for “2 by colorimetry”, “124” for “8.1”, “4 umol/min/kg)” for “0.7 mM)”; format: functional; settings: time 30 min, 0.5 h; method in brief: as §2
[26] = test system: Rattus norvegicus; test: (§5) Insulin sensitizing activity in Sprague-Dawley rat hyperinsulinemic-euglycemic glucose clamp model assessed as human insulin level during infusion of human insulin at 1000 ug/kg/min, iv for 2 mins followed by 50 ug/kg/min, iv for 28 mins measured during clamp 2 (reference value: 1.8 +/- 0.1 nM); format: functional; settings: time 30 min, 0.5 h; method in brief: as §2
[27] = target: Serine/threonine-protein kinase pim-1 (Homo sapiens) (UniProt P11309); test: Inhibition of human PIM1 at 10 uM relative to control
[28] = test system: Rattus norvegicus; test: as §5, with “glucose infusion rate required to maintain euglycemia” for “human insulin level”, “138” for “1.8”, “4 umol/min/kg)” for “0.1 nM)”; format: functional; settings: time 30 min, 0.5 h; method in brief: as §2
[29] = target: MAP/microtubule affinity-regulating kinase 3 (Homo sapiens) (UniProt P27448); test: Inhibition of human MARK3 at 10 uM relative to control
[30] = test system: Rattus norvegicus; test: as §4, with “assessed as glucose level” for “assessed as basal glucose level”, “28 mins measured during clamp 2 by colorimetry” for “28 mins by colorimetry”; format: functional; settings: time 30 min, 0.5 h; method in brief: as §2
[31] = target: Eukaryotic elongation factor 2 kinase (Homo sapiens) (UniProt O00418); test: Inhibition of human EF2K at 10 uM relative to control
[32] = target: Serine/threonine-protein kinase mTOR (Homo sapiens, UniProt P42345); test: Inhibition of mTOR (unknown origin)

Chain of MAP kinase-activated protein kinase 2 (Homo sapiens) (P49137 whole entry, looked up, the tested form may be a part): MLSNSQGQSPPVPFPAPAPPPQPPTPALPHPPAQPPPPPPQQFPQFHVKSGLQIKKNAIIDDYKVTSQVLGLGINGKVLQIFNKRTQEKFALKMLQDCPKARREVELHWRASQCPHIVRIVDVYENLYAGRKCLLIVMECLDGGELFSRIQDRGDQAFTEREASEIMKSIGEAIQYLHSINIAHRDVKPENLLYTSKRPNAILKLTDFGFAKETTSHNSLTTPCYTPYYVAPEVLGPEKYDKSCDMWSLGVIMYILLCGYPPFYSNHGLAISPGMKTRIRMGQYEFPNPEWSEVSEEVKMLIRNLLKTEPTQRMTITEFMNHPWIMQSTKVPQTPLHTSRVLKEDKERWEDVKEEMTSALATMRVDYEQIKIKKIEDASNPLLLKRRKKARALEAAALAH
Chain of Aurora kinase C (Homo sapiens) (Q9UQB9 whole entry): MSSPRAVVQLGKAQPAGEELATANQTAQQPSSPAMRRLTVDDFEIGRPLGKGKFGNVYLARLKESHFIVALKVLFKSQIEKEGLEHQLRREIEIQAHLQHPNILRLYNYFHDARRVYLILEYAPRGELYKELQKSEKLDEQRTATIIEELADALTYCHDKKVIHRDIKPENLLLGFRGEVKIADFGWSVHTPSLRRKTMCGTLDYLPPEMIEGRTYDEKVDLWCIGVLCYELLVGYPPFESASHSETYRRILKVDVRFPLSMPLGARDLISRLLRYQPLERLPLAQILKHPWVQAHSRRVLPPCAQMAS
Chain of Serine/threonine-protein kinase N2 (Homo sapiens) (Q16513 whole entry, looked up, the tested form may be a part): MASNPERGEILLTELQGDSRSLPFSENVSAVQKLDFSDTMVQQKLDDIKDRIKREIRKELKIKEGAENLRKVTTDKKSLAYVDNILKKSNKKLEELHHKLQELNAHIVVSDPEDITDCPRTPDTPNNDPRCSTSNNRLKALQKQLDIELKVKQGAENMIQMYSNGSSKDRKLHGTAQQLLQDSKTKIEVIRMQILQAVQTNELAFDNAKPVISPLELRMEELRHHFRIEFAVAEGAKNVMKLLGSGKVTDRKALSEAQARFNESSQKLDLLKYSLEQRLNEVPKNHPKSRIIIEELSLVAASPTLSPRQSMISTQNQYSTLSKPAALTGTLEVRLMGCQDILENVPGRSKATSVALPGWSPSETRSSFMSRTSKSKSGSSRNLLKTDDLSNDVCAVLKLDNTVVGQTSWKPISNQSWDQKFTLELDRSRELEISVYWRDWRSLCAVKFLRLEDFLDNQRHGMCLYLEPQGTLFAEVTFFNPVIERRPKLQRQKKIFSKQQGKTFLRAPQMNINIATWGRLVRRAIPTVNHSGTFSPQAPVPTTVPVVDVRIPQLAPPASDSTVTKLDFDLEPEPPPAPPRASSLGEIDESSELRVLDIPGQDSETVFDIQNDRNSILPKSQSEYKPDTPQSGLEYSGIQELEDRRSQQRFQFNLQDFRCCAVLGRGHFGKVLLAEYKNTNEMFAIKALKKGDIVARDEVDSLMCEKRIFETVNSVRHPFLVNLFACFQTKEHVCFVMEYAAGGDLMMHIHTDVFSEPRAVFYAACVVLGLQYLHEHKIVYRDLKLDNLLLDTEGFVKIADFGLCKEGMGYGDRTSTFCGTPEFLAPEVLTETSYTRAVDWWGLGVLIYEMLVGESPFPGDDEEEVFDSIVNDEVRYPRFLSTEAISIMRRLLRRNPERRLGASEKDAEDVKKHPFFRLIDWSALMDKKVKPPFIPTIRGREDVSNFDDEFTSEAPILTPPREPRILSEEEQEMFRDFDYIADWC
Chain of Dual specificity tyrosine-phosphorylation-regulated kinase 2 (Homo sapiens) (Q92630 whole entry, the tested form may be a part): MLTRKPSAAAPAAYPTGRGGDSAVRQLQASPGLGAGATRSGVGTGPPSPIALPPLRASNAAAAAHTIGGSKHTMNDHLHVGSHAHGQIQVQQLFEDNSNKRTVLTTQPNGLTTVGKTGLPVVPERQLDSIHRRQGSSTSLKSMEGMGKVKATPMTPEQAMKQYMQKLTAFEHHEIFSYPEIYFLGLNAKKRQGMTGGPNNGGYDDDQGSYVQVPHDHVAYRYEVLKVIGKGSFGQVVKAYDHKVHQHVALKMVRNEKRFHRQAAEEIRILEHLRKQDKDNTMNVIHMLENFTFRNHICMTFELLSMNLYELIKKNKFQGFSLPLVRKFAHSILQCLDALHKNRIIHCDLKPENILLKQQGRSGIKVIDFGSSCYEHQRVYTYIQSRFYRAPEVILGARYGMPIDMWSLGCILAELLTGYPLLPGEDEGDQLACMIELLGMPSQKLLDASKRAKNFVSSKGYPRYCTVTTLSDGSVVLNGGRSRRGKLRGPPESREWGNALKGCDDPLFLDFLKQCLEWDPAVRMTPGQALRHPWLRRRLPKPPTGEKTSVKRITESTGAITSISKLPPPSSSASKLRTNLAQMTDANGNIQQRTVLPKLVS
Chain of MAP kinase-interacting serine/threonine-protein kinase 1 (Homo sapiens) (Q9BUB5 whole entry, looked up): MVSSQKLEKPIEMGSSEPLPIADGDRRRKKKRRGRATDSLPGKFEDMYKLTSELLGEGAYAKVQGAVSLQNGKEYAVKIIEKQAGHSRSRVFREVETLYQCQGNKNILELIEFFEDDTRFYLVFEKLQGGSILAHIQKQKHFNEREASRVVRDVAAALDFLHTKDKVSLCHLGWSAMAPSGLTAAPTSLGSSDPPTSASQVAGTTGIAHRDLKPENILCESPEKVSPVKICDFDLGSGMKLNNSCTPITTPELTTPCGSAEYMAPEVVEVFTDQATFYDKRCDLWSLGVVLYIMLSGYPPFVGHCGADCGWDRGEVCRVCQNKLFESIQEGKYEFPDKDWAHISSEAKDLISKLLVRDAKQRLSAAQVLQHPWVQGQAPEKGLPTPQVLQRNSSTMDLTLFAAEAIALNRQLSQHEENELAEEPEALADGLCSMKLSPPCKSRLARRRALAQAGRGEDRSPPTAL
Chain of Serine/threonine-protein kinase Nek7 (Homo sapiens) (Q8TDX7 whole entry, looked up): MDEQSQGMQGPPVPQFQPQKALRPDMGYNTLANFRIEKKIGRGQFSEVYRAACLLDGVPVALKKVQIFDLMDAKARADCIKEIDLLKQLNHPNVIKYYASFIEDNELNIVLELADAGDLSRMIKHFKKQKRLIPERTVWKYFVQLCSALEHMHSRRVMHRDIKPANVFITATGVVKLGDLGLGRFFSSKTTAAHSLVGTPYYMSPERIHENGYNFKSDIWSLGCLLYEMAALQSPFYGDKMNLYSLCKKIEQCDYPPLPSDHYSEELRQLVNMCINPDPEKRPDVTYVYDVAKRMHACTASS
Chain of Eukaryotic elongation factor 2 kinase (Homo sapiens) (O00418 whole entry): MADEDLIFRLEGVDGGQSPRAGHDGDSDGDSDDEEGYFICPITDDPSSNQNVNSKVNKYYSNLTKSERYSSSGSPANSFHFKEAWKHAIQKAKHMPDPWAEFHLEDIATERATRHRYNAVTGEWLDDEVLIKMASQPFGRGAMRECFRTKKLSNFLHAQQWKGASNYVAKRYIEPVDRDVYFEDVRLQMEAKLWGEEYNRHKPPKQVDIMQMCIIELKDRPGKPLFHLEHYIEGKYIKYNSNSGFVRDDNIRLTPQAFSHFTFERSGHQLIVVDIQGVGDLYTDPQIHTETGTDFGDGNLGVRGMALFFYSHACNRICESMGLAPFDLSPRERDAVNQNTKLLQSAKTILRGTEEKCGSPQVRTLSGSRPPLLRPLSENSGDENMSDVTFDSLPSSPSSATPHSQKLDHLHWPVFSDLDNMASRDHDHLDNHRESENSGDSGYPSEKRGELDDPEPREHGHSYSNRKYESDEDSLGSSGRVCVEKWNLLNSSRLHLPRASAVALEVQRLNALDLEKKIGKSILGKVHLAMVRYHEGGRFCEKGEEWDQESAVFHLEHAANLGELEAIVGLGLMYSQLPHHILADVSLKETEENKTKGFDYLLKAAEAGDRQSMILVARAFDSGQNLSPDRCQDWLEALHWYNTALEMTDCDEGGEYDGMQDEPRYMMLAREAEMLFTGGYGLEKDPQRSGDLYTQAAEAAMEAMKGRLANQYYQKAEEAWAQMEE
Chain of Serine/threonine-protein kinase Nek6 (Homo sapiens) (Q9HC98 whole entry): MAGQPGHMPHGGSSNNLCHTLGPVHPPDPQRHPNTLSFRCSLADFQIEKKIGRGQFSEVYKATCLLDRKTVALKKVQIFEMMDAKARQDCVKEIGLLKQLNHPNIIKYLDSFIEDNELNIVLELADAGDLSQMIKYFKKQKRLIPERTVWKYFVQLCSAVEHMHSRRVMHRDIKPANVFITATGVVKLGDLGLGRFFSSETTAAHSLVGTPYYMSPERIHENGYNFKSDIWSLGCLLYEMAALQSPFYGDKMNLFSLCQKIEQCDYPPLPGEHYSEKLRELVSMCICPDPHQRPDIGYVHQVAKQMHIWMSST

With `Cc1cc([C@@H](C)Nc2ccccc2C(=O)O)c2nc(N3CCOCC3)cc(=O)n2c1` [AZD-6482] the Vd [1] was 48 L, the inhibition [2] was -7.5% and the inhibition [3] was -0.9%. It also gave an inhibition [4] of -2.9%, an Activity [5] of 7.2 mM and an inhibition [6] of 14%. For the same compound, the inhibition [7] was 18%, the Activity [8] was 38 µmol/min/kg and the IC50 [9] was 0.42 µM. It also gave a clearance [10] of 1180 mL/min, an Activity [11] of 7.7 mM and an IC50 [12] of over 298 µM. The inhibition [13] was 2.5%, the IC50 [14] was over 999 µM and the inhibition [15] was 9.1%. It also gave an inhibition [16] of 56%, an inhibition [17] of -10% and an IC50 [18] of 90 µM. For the same compound, the inhibition [19] was 2.6%, the inhibition [20] was 16% and the inhibition [21] was -9.8%. For the same compound, the inhibition [22] was 7.1%, the inhibition [23] was 13% and the half-life [24] was about 20 min. It also gave an Activity [25] of 105 µmol/min/kg, an Activity [26] of 1.8 nM and an inhibition [27] of 24%. For the same compound, the Activity [28] was 107 µmol/min/kg, the inhibition [29] was -7.3% and the Activity [30] was 7.8 mM. It also gave an inhibition [31] of 7.6% and an IC50 [32] of 8 µM.
